# Experimental data taken from ChEMBL document CHEMBL3817756, “Synthesis and Anti-Influenza Activity of Pyridine, Pyridazine, and Pyrimidine C-Nucleosides as Favipiravir (T-705) Analogues” (J Med Chem, 2016).
# The source made the active and inactive calls. The calls are words filed in the database; no cut-off is given here.
# How the values were obtained:
# [1] = tested on: Influenza A virus; test: Antiviral activity against Influenza A virus infected in MDCK cells; format: functional, organism-based
# In short: (§1)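 MDCK cells at 1 × 10^4 cells/well in DMEM with 0.3% FBS, 1% penicillin/streptomycin and 1% DMSO. After 24 h, serially diluted compound was added for a further 24 h. Cells were infected with A/WSN/33 at 250 IU/well for 20 h at 37 °C. Supernatant was replaced with 25 μM MUNANA in 33 mM MES, pH 6.5, for 45 min at 30 °C. Reaction stopped with glycine pH 10.5/25% ethanol; fluorescence read at ex 355/em 460 nm. EC50 averaged over n ≥ 2.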
# [2] = tested on: Influenza A virus; test: Antiviral activity against Influenza A virus A/WSN/33(H1N1) infected in NHBE cells; format: functional, organism-based; conditions: A/WSN/1933(H1N1)
# [3] = Drug metabolism in NHBE cells assessed as ((2R,3S,4R,5S)-5-(2-carbamoyl-3-fluoropyridin-4-yl)-3,4-dihydroxytetrahydrofuran-2-yl)methyl dihydrogen phosphate level per million cells at 50 uM after 24 hrs by LC-MS/Ms analysis; format: ADME, cell-based; conditions: human
# [4] = Drug metabolism in NHBE cells assessed as ((2R,3S,4R,5S)-5-(2-carbamoyl-3-fluoropyridin-4-yl)-3,4-dihydroxytetrahydrofuran-2-yl)methyl tetrahydrogen triphosphate level per million cells at 50 uM after 24 hrs by LC-MS/Ms analysis; format: ADME, cell-based; conditions: human
# [5] = tested on: MDCK; test: Drug metabolism in MDCK cells assessed as ((2R,3S,4R,5S)-5-(2-carbamoyl-3-fluoropyridin-4-yl)-3,4-dihydroxytetrahydrofuran-2-yl)methyl tetrahydrogen triphosphate level per million cells at 50 uM after 24 hrs by LC-MS/Ms analysis; format: ADME, cell-based, Canis lupus familiaris; conditions: dog
# [6] = tested on: A549; test: Drug metabolism in human A549 cells assessed as ((2R,3S,4R,5S)-5-(2-carbamoyl-3-fluoropyridin-4-yl)-3,4-dihydroxytetrahydrofuran-2-yl)methyl tetrahydrogen triphosphate level per million cells at 50 uM after 24 hrs by LC-MS/Ms analysis; format: ADME, cell-based; conditions: a549, 24 h
# [7] = tested on: MDCK; test: Drug metabolism in MDCK cells assessed as ((2R,3S,4R,5S)-5-(2-carbamoyl-3-fluoropyridin-4-yl)-3,4-dihydroxytetrahydrofuran-2-yl)methyl dihydrogen phosphate level per million cells at 50 uM after 24 hrs by LC-MS/Ms analysis; format: ADME, cell-based, Canis lupus familiaris; conditions: dog
# [8] = tested on: Influenza A virus; test: Antiviral activity against Influenza A virus A/WSN/33(H1N1) infected in MDCK cells assessed as inhibition of neuraminidase activity using 2'-(4-methylumbelliferyl)-alpha-D-N-acetylneuraminic acid substrate pretreated with cells for 24 hrs followed by viral infection measured after 20 hrs by fluorescence assay; format: functional, organism-based; conditions: A/WSN/1933(H1N1); in short: as §1
# [9] = Cytotoxicity against MDCK cells after 10 mins by CellTiter-Glo assay; format: cell-based, Canis lupus familiaris; conditions: dog
# In short: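 Uninfected cultures run in parallel with the MDCK neuraminidase antiviral assay. CellTiter-Glo reagent added, 10 min at room temperature, luminescence read.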
# [10] = tested on: Influenza A virus; test: Antiviral activity against Influenza A virus A/WSN/33(H1N1) infected in human A549 cells; format: functional, organism-based; conditions: A/WSN/1933(H1N1)
# [11] = tested on: A549; test: Drug metabolism in human A549 cells assessed as ((2R,3S,4R,5S)-5-(2-carbamoyl-3-fluoropyridin-4-yl)-3,4-dihydroxytetrahydrofuran-2-yl)methyl dihydrogen phosphate level per million cells at 50 uM after 24 hrs by LC-MS/Ms analysis; format: ADME, cell-based; conditions: a549, 24 h
# [12] = tested on: A549; test: Drug metabolism in human A549 cells assessed as nucleoside triphosphate formation at 50 uM after 24 hrs by LC-MS/Ms analysis; format: ADME, cell-based; conditions: a549, 24 h, BLD = below limit of detection
# [13] = tested on: Lung; test: Prodrug conversion in Balb/c mouse assessed as ((2R,3S,4R,5S)-5-(2-carbamoyl-3-fluoropyridin-4-yl)-3,4-dihydroxytetrahydrofuran-2-yl)methyl tetrahydrogen triphosphate level in lung at 2 mg/kg, iv measured at 2 hrs post dose by LC-MS/MS analysis; format: ADME, organism-based; conditions: in vivo, BLD = below limit of detection
# In short: (§2)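 Female Balb/c mice (N = 2), fasted overnight, given the prodrug IV at 2 mg/kg in 10% DMSO/60% PEG400/30% water. Under isoflurane anaesthesia, blood sampled at 0.25 and 2 h post dose. Parent nucleoside measured in blood; monophosphate and triphosphate measured in lung.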
# [14] = tested on: A549; test: Prodrug conversion in human A549 cells assessed as ((2R,3S,4R,5S)-5-(2-carbamoyl-3-fluoropyridin-4-yl)-3,4-dihydroxytetrahydrofuran-2-yl)methyl tetrahydrogen triphosphate level per million cells at 50 uM after 24 hrs by LC-MS/Ms analysis; format: ADME, cell-based; conditions: a549, 24 h
# [15] = tested on: MDCK; test: Prodrug conversion in MDCK cells assessed as ((2R,3S,4R,5S)-5-(2-carbamoyl-3-fluoropyridin-4-yl)-3,4-dihydroxytetrahydrofuran-2-yl)methyl tetrahydrogen triphosphate level per million cells at 50 uM after 24 hrs by LC-MS/Ms analysis; format: ADME, cell-based, Canis lupus familiaris; conditions: dog
# [16] = tested on: Blood; test: Prodrug conversion in Balb/c mouse assessed as 4-((2S,3R,4S,5R)-3,4-dihydroxy-5-(hydroxymethyl)tetrahydrofuran-2-yl)-3-fluoropicolinamide level in blood at 2 mg/kg, iv measured at 2 hrs post dose by LC-MS/MS analysis; format: ADME, organism-based; conditions: in vivo; in short: as §2
# [17] = tested on: Blood; test: Prodrug conversion in Balb/c mouse assessed as 4-((2S,3R,4S,5R)-3,4-dihydroxy-5-(hydroxymethyl)tetrahydrofuran-2-yl)-3-fluoropicolinamide level in blood at 2 mg/kg, iv measured at 0.25 hrs post dose by LC-MS/MS analysis; format: ADME, organism-based; conditions: in vivo; in short: as §2
# [18] = tested on: Lung; test: Prodrug conversion in Balb/c mouse assessed as ((2R,3S,4R,5S)-5-(2-carbamoyl-3-fluoropyridin-4-yl)-3,4-dihydroxytetrahydrofuran-2-yl)methyl dihydrogen phosphate level in lung at 2 mg/kg, iv measured at 2 hrs post dose by LC-MS/MS analysis; format: ADME, organism-based; conditions: in vivo; in short: as §2
# [19] = tested on: Lung; test: Prodrug conversion in Balb/c mouse assessed as ((2R,3S,4R,5S)-5-(2-carbamoyl-3-fluoropyridin-4-yl)-3,4-dihydroxytetrahydrofuran-2-yl)methyl tetrahydrogen triphosphate level in lung at 2 mg/kg, iv measured at 0.25 hrs post dose by LC-MS/MS analysis; format: ADME, organism-based; conditions: in vivo; in short: as §2
# [20] = tested on: Lung; test: Prodrug conversion in Balb/c mouse assessed as ((2R,3S,4R,5S)-5-(2-carbamoyl-3-fluoropyridin-4-yl)-3,4-dihydroxytetrahydrofuran-2-yl)methyl dihydrogen phosphate level in lung at 2 mg/kg, iv measured at 0.25 hrs post dose by LC-MS/MS analysis; format: ADME, organism-based; conditions: in vivo; in short: as §2
# [21] = tested on: A549; test: Prodrug conversion in human A549 cells assessed as ((2R,3S,4R,5S)-5-(2-carbamoyl-3-fluoropyridin-4-yl)-3,4-dihydroxytetrahydrofuran-2-yl)methyl dihydrogen phosphate level per million cells at 50 uM after 24 hrs by LC-MS/Ms analysis; format: ADME, cell-based; conditions: a549, 24 h
# [22] = Prodrug conversion in NHBE cells assessed as ((2R,3S,4R,5S)-5-(2-carbamoyl-3-fluoropyridin-4-yl)-3,4-dihydroxytetrahydrofuran-2-yl)methyl dihydrogen phosphate level per million cells at 50 uM after 24 hrs by LC-MS/Ms analysis; format: ADME, cell-based; conditions: human
# [23] = tested on: MDCK; test: Prodrug conversion in MDCK cells assessed as ((2R,3S,4R,5S)-5-(2-carbamoyl-3-fluoropyridin-4-yl)-3,4-dihydroxytetrahydrofuran-2-yl)methyl dihydrogen phosphate level per million cells at 50 uM after 24 hrs by LC-MS/Ms analysis; format: ADME, cell-based, Canis lupus familiaris; conditions: dog
# [24] = Prodrug conversion in NHBE cells assessed as ((2R,3S,4R,5S)-5-(2-carbamoyl-3-fluoropyridin-4-yl)-3,4-dihydroxytetrahydrofuran-2-yl)methyl tetrahydrogen triphosphate level per million cells at 50 uM after 24 hrs by LC-MS/Ms analysis; format: ADME, cell-based; conditions: human
# [25] = tested on: Tni; test: (§3) Binding affinity to recombinant Influenza A virus A/chicken/Nanchang/3-120/01(H3N2) RNA polymerase subunit C-terminal TAP/His6-tagged PA/PB1/PB2 expressed in Tni cells assessed as compound incorporation by measuring 14-mer product formation using 5'-pApG/14-nucleotide RNA with U as nucleotide as primer/template at 100 uM after 30 mins in presence of [alpha-33P]CTP by PAGE analysis; format: cell-based
# [26] = Inhibition of HCV NS5B RNA-dependent RNA polymerase assessed as inhibition of [3H]CTP incorporation using HCV 5'-untranslated region RNA template incubated for 2 hrs; parameters: species or system Hepacivirus hominis
# [27] = tested on: Tni; test: as §3, with “measuring 10 to” for “measuring”, “C” for “U”; format: cell-based
# [28] = Inhibition of recombinant human Norovirus GII.4 RNA-dependent RNA polymerase expressed in Escherichia coli assessed as inhibition of [3H]UTP incorporation using HCV 5'-untranslated region RNA template incubated for 2.5 hrs by radiometric assay
# [29] = Inhibition of human rhinovirus 16 RNA-dependent RNA polymerase assessed as inhibition of [3H]UTP incorporation using HCV 5'-untranslated region RNA template incubated for 2.5 hrs by radiometric assay; parameters: species or system rhinovirus A16
smiles,measurement,setting,value
NC(=O)c1nccc([C@@H]2O[C@H](CO)[C@@H](O)[C@H]2O)c1F,EC50,[1],1.9 µM
same,EC50,[2],29.5 µM
same,Drug metabolism,[3],262 pmol
same,Drug metabolism,[4],21.6 pmol
same,Drug metabolism,[5],192 pmol
same,Drug metabolism,[6],11.6 pmol
same,Drug metabolism,[7],48.5 pmol
same,EC50,[8],1.9 µM
same,CC50 at 10 min,[9],> 400 µM
same,EC50,[10],52 µM
same,Drug metabolism,[11],41 pmol
NC(=O)c1nccc([C@@H]2O[C@H](CO)[C@@H](O)[C@H]2O)c1Cl,Drug metabolism,[12],BLD
NC(=O)c1nccc([C@@H]2O[C@](F)(CO)[C@@H](O)[C@H]2O)c1F,EC50,[8],98 µM
same,CC50 at 10 min,[9],185 µM
same,Drug metabolism,[12],BLD
CC(C)(C)C(=O)OCOP(=O)(OCOC(=O)C(C)(C)C)OC[C@H]1O[C@@H](c2ccnc(C(N)=O)c2F)[C@H](O)[C@@H]1O,EC50,[1],5.8 µM
same,EC50,[2],57.5 µM
same,Drug metabolism,[13],BLD
same,Drug metabolism,[14],5 pmol
same,Drug metabolism,[15],179 pmol
same,EC50,[8],5.8 µM
same,Drug metabolism,[16],422 nM
same,Drug metabolism,[17],1436 nM
same,Drug metabolism,[18],792 nM
same,CC50 at 10 min,[9],> 400 µM
same,Drug metabolism,[19],< 60 nM
same,EC50,[10],34.7 µM
same,Drug metabolism,[20],1764 nM
same,Drug metabolism,[21],74 pmol
same,Drug metabolism,[22],113 pmol
same,Drug metabolism,[23],248 pmol
same,Drug metabolism,[24],7.22 pmol
Cn1cc([C@@H]2O[C@H](CO)[C@@H](O)[C@H]2O)c(=O)c(C(N)=O)n1,EC50,[8],91 µM
same,CC50 at 10 min,[9],291 µM
same,Drug metabolism,[12],BLD
NC(=O)c1nccc([C@@H]2O[C@H](CO)[C@@H](O)[C@H]2O)n1,EC50,[8],8.7 µM
same,CC50 at 10 min,[9],> 200 µM
same,Drug metabolism,[12],BLD
NC(=O)c1nccc([C@@H]2O[C@H](COP(=O)(O)OP(=O)(O)OP(=O)(O)O)[C@@H](O)[C@H]2O)c1F,Activity,[25],Active
same,IC50,[26],5.3 µM
same,Activity,[27],Active
same,IC50,[28],3.5 µM
same,IC50,[29],4 µM
NC(=O)c1nccc([C@@H]2O[C@H](CO)[C@@H](O)[C@H]2F)c1F,EC50,[8],87 µM
same,CC50 at 10 min,[9],306 µM
C=Cc1c([C@@H]2O[C@H](CO)[C@@H](O)[C@H]2O)ccnc1C(N)=O,EC50,[8],58 µM
same,CC50 at 10 min,[9],152 µM
NC(=O)c1nc(F)cn([C@@H]2O[C@H](CO)[C@@H](O)[C@H]2O)c1=O,EC50,[8],2.2 µM
same,CC50 at 10 min,[9],> 400 µM
COc1c(C(N)=O)ccnc1[C@@H]1O[C@H](CO)[C@@H](O)[C@H]1O,EC50,[8],88 µM
same,CC50 at 10 min,[9],207 µM
NC(=O)c1cc([C@@H]2O[C@H](CO)[C@@H](O)[C@H]2O)ccn1,Drug metabolism,[12],BLD
C[C@H](NP(=O)(OC[C@H]1O[C@@H](c2ccnc(C(N)=O)c2F)[C@H](O)[C@@H]1O)Oc1ccccc1)C(=O)CC1CCCCC1 (some centres not stated),EC50,[1],129 µM
same,Drug metabolism,[14]; BLD = below limit of detection,BLD
same,Drug metabolism,[15]; BLD = below limit of detection,BLD
same,EC50,[8],129 µM
same,EC50,[10],74.1 µM
same,Drug metabolism,[21],59.5 pmol
same,Drug metabolism,[22],42.6 pmol
same,Drug metabolism,[23],44.7 pmol
same,Drug metabolism,[24]; BLD = below limit of detection,BLD
NC(=O)c1nccc([C@@H]2O[C@H](CO)[C@@H](O)[C@H]2O)c1O,EC50,[8],1.3 µM
same,CC50 at 10 min,[9],2 µM
C#Cc1c([C@@H]2O[C@H](CO)[C@@H](O)[C@H]2O)ccnc1C(N)=O,EC50,[8],36 µM
same,CC50 at 10 min,[9],98 µM
NC(=O)c1nc(F)cnc1O [FAVIPIRAVIR],EC50,[8],2.7 µM
same,CC50 at 10 min,[9],> 400 µM
